Legend:
[1] = molecular target: T1, Sodium-dependent serotonin transporter (Homo sapiens, UniProt P31645); test: Inhibition of [3H]-citalopram binding to the serotonin transporter in rhesus (Macaca mulatta) or cynomolgus monkey (Macaca fascicularis) caudate-putamen.; format: tissue-based, Cercopithecidae
How it was run: (§1)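 Caudate-putamen membranes homogenised in ice-cold 50 mM Tris·HCl (pH 7.4), spun at 38000g for 20 min, washed twice. Assay at 4 mg original wet tissue/mL with 1 nM [3H]citalopram in 50 mM Tris·HCl pH 7.4 plus 100 mM NaCl. Incubated 2 h at 0-4 °C, then filtered on polyethyleneimine-soaked GF/B and counted by scintillation. Nonspecific binding defined with 10 µM fluoxetine. IC50 by EBDA; triplicates, 2-3 brains.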

[2] = molecular target: T1, Sodium-dependent serotonin transporter; test: Inhibition of [3H]citalopram binding to the serotonin transporter in rhesus (Macaca mulatta) or cynomolgus monkey (Macaca fascicularis) caudate-putamen.; format: tissue-based, Cercopithecidae; details: target entry is the homologue from another species; how it was run: as §1
[3] = molecular target: Monoamine transporters; serotonin & dopamine (Homo sapiens) (UniProt P31645+Q01959); test: SERT/DAT ratio of the compound; format: protein assay
Sequence of Monoamine transporters; serotonin & dopamine (Homo sapiens) (P31645 whole entry, looked up): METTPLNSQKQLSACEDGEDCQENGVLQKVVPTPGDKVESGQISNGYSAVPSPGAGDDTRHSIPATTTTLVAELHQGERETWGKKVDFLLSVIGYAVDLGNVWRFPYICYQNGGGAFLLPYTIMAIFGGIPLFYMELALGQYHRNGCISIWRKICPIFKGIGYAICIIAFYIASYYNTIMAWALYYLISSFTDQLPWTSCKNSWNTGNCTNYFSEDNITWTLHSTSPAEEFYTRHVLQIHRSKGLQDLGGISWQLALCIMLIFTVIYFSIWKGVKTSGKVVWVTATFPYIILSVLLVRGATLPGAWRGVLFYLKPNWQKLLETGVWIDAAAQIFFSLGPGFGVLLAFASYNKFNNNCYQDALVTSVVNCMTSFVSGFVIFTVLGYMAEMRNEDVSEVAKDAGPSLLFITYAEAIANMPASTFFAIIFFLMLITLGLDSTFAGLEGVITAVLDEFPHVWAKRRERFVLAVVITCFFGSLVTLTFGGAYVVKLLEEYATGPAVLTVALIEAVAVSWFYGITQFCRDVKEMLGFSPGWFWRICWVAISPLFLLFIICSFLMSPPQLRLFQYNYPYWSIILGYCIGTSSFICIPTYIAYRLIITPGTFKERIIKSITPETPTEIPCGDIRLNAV
Sequence of Monoamine transporters; serotonin & dopamine (Homo sapiens) (Q01959 whole entry, looked up): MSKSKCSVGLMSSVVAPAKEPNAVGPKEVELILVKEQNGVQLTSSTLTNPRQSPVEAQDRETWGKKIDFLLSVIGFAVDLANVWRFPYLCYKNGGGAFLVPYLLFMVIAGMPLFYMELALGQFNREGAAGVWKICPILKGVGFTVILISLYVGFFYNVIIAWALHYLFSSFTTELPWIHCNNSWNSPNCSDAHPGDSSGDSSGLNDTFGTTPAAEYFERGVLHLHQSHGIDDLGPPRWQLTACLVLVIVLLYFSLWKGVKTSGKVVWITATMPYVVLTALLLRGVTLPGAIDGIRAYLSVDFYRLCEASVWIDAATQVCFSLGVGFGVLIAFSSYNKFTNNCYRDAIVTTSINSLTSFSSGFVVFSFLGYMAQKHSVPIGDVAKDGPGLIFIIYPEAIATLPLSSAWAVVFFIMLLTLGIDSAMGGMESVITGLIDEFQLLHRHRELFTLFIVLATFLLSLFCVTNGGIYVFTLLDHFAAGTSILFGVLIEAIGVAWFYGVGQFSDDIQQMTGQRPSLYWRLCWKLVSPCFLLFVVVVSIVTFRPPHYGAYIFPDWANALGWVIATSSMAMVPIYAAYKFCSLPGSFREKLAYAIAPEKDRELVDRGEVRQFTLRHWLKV

T1 sequence (P31645 whole entry): as the sequence (P31645 whole entry, looked up) above

Row | Compound | IC50 [1] | IC50 [2] [nM] | Ratio [3]
1 | COC(=O)[C@@H]1C2CC[C@H](C[C@@H]1c1ccccc1)N2C.Cl | Not Active | – | –
2 | COC(=O)[C@H]1C2C(=O)CC(C[C@H]1c1ccc(Cl)c(Cl)c1)N2C (some centres not stated) | – | 7040 | –
3 | COC(=O)C1=C(c2ccc(F)cc2)CC2C[C@@H](O)C1N2C (some centres not stated) | – | > 10000 | 1
4 | COC(=O)C1C(OC(c2ccc(F)cc2)c2ccc(F)cc2)CC2C[C@@H](O)C1N2C (some centres not stated) | – | 9560 | –
5 | COC(=O)C1=C(c2ccc3ccccc3c2)CC2[C@@H](O)CC1N2C (some centres not stated) | – | 260 | 1
6 | COC(=O)C1=C(c2ccc(F)cc2)CC2[C@@H](O)CC1N2C (some centres not stated) | – | > 20000 | 1
7 | COC(=O)C1=C(c2ccc3ccccc3c2)CC2C[C@@H](O)C1N2C (some centres not stated) | – | 677 | 15
8 | COC(=O)C1=C(c2ccc(Cl)c(Cl)c2)CC2[C@@H](O)CC1N2C (some centres not stated) | – | 3320 | 60
9 | COC(=O)C1=C(c2ccc(Cl)c(Cl)c2)CC2C[C@H](O)[C@H]1N2C | – | 1590 | 6
10 | COC(=O)[C@@H]1C(c2ccc(Cl)c(Cl)c2)C[C@H]2C[C@@H](O)C1N2C (some centres not stated) | – | 1220 | 1610
11 | COC(=O)C1=C(c2ccc(Cl)c(Cl)c2)C[C@H]2C[C@@H](O)C1N2C | – | 5370 | –
12 | COC(=O)C1=C(c2ccc(Cl)c(Cl)c2)CC2C[C@@H](O)C1N2C (some centres not stated) | – | > 6000 | > 300
13 | COC(=O)C1C(c2ccc(Cl)c(Cl)c2)CC2[C@H](O)CC1N2C (some centres not stated) | – | 10700 | –
14 | COC(=O)C1C(c2ccc(Cl)c(Cl)c2)CC2C[C@H](O)C1N2C (some centres not stated) | – | 991 | –
15 | COC(=O)C1=C(c2ccccc2)CC2CCC1N2C (configuration not stated) | – | 28600 | 11
16 | COC(=O)C1=C(c2ccccc2)CC2C[C@@H](O)C1N2C (some centres not stated) | – | > 10000 | 1
17 | COC(=O)C1=C(c2ccccc2)CC2[C@@H](O)CC1N2C (some centres not stated) | – | > 100000 | 1
18 | COC(=O)C1C(OC(c2ccc(F)cc2)c2ccc(F)cc2)CC2[C@@H](O)CC1N2C (some centres not stated) | – | 4850 | –
19 | COC(=O)C1C(c2ccc(Cl)c(Cl)c2)C[C@H]2C[C@@H](O)C1N2C (some centres not stated) | – | 15 | 50
20 | COC(=O)C1=C(c2ccc(Cl)c(Cl)c2)CC2CCC1N2C (configuration not stated) | – | – | 747
21 | COC(=O)C1=C(c2ccc(F)cc2)CC2CCC1N2C (configuration not stated) | – | – | 20
22 | COC(=O)C1=C(c2ccc3ccccc3c2)CC2CCC1N2C (configuration not stated) | – | – | 37

Row | Compound | IC50 [1] | IC50 [2] [nM] | Ratio [3]
23 | COC(=O)C1C(c2ccc(Cl)c(Cl)c2)CC2CCC1N2C (stereo in doubt; 13a) | – | – | 2
24 | COC(=O)C1C(c2ccc3ccccc3c2)CC2CCC1N2C (stereo in doubt; 13b) | – | – | 5
25 | COC(=O)C1C(c2ccc(Cl)c(Cl)c2)CC2[C@@H](O)CC1N2C (stereo in doubt; 14a) [listing 1 of 2 here] | – | 166 | –
26 | COC(=O)C1C(c2ccc(Cl)c(Cl)c2)CC2[C@@H](O)CC1N2C (stereo in doubt; 14a) [listing 2 of 2 here] | – | – | 55
27 | COC(=O)C1C(c2ccc3ccccc3c2)CC2[C@@H](O)CC1N2C (stereo in doubt; 14b) [listing 1 of 2 here] | – | 34.2 | –
28 | COC(=O)C1C(c2ccc3ccccc3c2)CC2[C@@H](O)CC1N2C (stereo in doubt; 14b) [listing 2 of 2 here] | – | – | 4
29 | COC(=O)C1C(c2ccc(F)cc2)CC2[C@@H](O)CC1N2C (stereo in doubt; 14c) [listing 1 of 2 here] | – | > 20000 | –
30 | COC(=O)C1C(c2ccc(F)cc2)CC2[C@@H](O)CC1N2C (stereo in doubt; 14c) [listing 2 of 2 here] | – | – | > 42
31 | COC(=O)C1C(c2ccccc2)CC2[C@@H](O)CC1N2C (stereo in doubt; 14d) [listing 1 of 2 here] | – | 88000 | –
32 | COC(=O)C1C(c2ccccc2)CC2[C@@H](O)CC1N2C (stereo in doubt; 14d) [listing 2 of 2 here] | – | – | 14
33 | COC(=O)C1C(c2ccc(Cl)c(Cl)c2)CC2C[C@@H](O)C1N2C (stereo in doubt; 15a) [listing 1 of 2 here] | – | 27.7 | –
34 | COC(=O)C1C(c2ccc(Cl)c(Cl)c2)CC2C[C@@H](O)C1N2C (stereo in doubt; 15a) [listing 2 of 2 here] | – | – | 20
35 | COC(=O)C1C(c2ccc3ccccc3c2)CC2C[C@@H](O)C1N2C (stereo in doubt; 15b) [listing 1 of 2 here] | – | 5.57 | –
36 | COC(=O)C1C(c2ccc3ccccc3c2)CC2C[C@@H](O)C1N2C (stereo in doubt; 15b) [listing 2 of 2 here] | – | – | 4
37 | COC(=O)C1C(c2ccc(F)cc2)CC2C[C@@H](O)C1N2C (stereo in doubt; 15c) [listing 1 of 2 here] | – | > 10000 | –
38 | COC(=O)C1C(c2ccc(F)cc2)CC2C[C@@H](O)C1N2C (stereo in doubt; 15c) [listing 2 of 2 here] | – | – | > 80
39 | COC(=O)C1C(c2ccccc2)CC2C[C@@H](O)C1N2C (stereo in doubt; 15d) [listing 1 of 2 here] | – | > 10000 | –
40 | COC(=O)C1C(c2ccccc2)CC2C[C@@H](O)C1N2C (stereo in doubt; 15d) [listing 2 of 2 here] | – | – | > 43
41 | COC(=O)C1C(c2ccc(Cl)c(Cl)c2)CC2CCC1N2C (stereo in doubt; 16a) | – | – | 73
42 | COC(=O)C1C(c2ccc3ccccc3c2)CC2CCC1N2C (stereo in doubt; 16b) | – | – | 10
43 | COC(=O)[C@H]1[C@@H](c2ccc(F)cc2)C[C@H]2CC[C@H]1N2C (stereo in doubt; 16c) | – | 1130 | –
44 | COC(=O)C1C(c2ccc(Cl)c(Cl)c2)CC2[C@@H](O)CC1N2C (stereo in doubt; 17a) [listing 1 of 2 here] | – | 1450 | –

Row | Compound | IC50 [1] | IC50 [2] [nM] | Ratio [3]
45 | COC(=O)C1C(c2ccc(Cl)c(Cl)c2)CC2[C@@H](O)CC1N2C (stereo in doubt; 17a) [listing 2 of 2 here] | – | – | 238
46 | COC(=O)C1C(c2ccc3ccccc3c2)CC2[C@@H](O)CC1N2C (stereo in doubt; 17b) [listing 1 of 2 here] | – | 180 | –
47 | COC(=O)C1C(c2ccc3ccccc3c2)CC2[C@@H](O)CC1N2C (stereo in doubt; 17b) [listing 2 of 2 here] | – | – | 6
48 | COC(=O)C1C(c2ccc(F)cc2)CC2[C@@H](O)CC1N2C (stereo in doubt; 17c) [listing 1 of 2 here] | – | 5820 | –
49 | COC(=O)C1C(c2ccc(F)cc2)CC2[C@@H](O)CC1N2C (stereo in doubt; 17c) [listing 2 of 2 here] | – | – | 8
50 | COC(=O)C1C(c2ccccc2)CC2[C@@H](O)CC1N2C (stereo in doubt; 17d) [listing 1 of 2 here] | – | > 10000 | –
51 | COC(=O)C1C(c2ccccc2)CC2[C@@H](O)CC1N2C (stereo in doubt; 17d) [listing 2 of 2 here] | – | – | > 3
52 | COC(=O)C1C(c2ccc(Cl)c(Cl)c2)CC2C[C@@H](O)C1N2C (stereo in doubt; 18a) [listing 1 of 2 here] | – | 1390 | –
53 | COC(=O)C1C(c2ccc(Cl)c(Cl)c2)CC2C[C@@H](O)C1N2C (stereo in doubt; 18a) [listing 2 of 2 here] | – | – | 1170
54 | COC(=O)C1C(c2ccc3ccccc3c2)CC2C[C@@H](O)C1N2C (stereo in doubt; 18b) [listing 1 of 2 here] | – | 94 | –
55 | COC(=O)C1C(c2ccc3ccccc3c2)CC2C[C@@H](O)C1N2C (stereo in doubt; 18b) [listing 2 of 2 here] | – | – | 34
56 | COC(=O)C1C(c2ccc(F)cc2)CC2C[C@@H](O)C1N2C (stereo in doubt; 18c) [listing 1 of 2 here] | – | > 20000 | –
57 | COC(=O)C1C(c2ccc(F)cc2)CC2C[C@@H](O)C1N2C (stereo in doubt; 18c) [listing 2 of 2 here] | – | – | > 120
58 | COC(=O)C1C(c2ccccc2)CC2C[C@@H](O)C1N2C (stereo in doubt; 18d) [listing 1 of 2 here] | – | > 100000 | –
59 | COC(=O)C1C(c2ccccc2)CC2C[C@@H](O)C1N2C (stereo in doubt; 18d) [listing 2 of 2 here] | – | – | > 190
60 | COC(=O)C1C(c2ccc(Cl)c(Cl)c2)CC2C[C@@H](O)C1N2C (stereo in doubt; 33) | – | 533 | –
61 | COC(=O)C1C(c2ccccc2)CC2[C@@H](O)CC1N2C (stereo in doubt; 34) | – | > 20000 | –
62 | COC(=O)[C@H]1C(c2ccc(Cl)c(Cl)c2)CC2C[C@@H](O)[C@H]1N2C (stereo in doubt; (1R)-15a) [listing 1 of 2 here] | – | 139 | –
63 | COC(=O)[C@H]1C(c2ccc(Cl)c(Cl)c2)CC2C[C@@H](O)[C@H]1N2C (stereo in doubt; (1R)-15a) [listing 2 of 2 here] | – | – | 0.05
64 | COC(=O)[C@H]1C(c2ccc(Cl)c(Cl)c2)CC2C[C@@H](O)[C@H]1N2C (stereo in doubt; (1R)-18a) [listing 1 of 2 here] | – | 5300 | –
65 | COC(=O)[C@H]1C(c2ccc(Cl)c(Cl)c2)CC2C[C@@H](O)[C@H]1N2C (stereo in doubt; (1R)-18a) [listing 2 of 2 here] | – | – | 11
